The source of these data is ChEMBL document CHEMBL3745688, “Discovery of novel hybrids of diaryl-1,2,4-triazoles and caffeic acid as dual inhibitors of cyclooxygenase-2 and 5-lipoxygenase for cancer therapy” (Eur J Med Chem, 2016).

Experiment [1] concerns A549. The experiment in a line: Antiproliferative activity against human A549 cells after 72 hrs by MTT assay. It is filed as functional, cell-based. The following applies: A549, 72 h. The method in brief: (§1)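 Cells seeded at 5×10^4/well, grown 24 h at 37 °C in 5% CO₂, then exposed to compounds dissolved in DMSO at a range of concentrations for 72 h. MTT (5 mg/mL in PBS) added for 4 h, then OD read at 570 nm. IC50 taken from dose-response curves, mean ± S.D. of three independent experiments.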

Experiment [2] relates to A549. The experiment is described as follows: Cell cycle arrest in human A549 cells assessed as accumulation at S phase at 25 uM after 72 hrs by propidium iodide staining based flow cytometry (reference value: 42.46%). It is filed as functional.
The test system of experiment [3] is A549. The experiment is described as follows: Induction of apoptosis in human A549 cells assessed as necrotic cells at 25 uM after 72 hrs by annexinV-APC/7-AAD staining based flow cytometry (Rvb =0.41%). The class given is functional.
Experiment [4] concerns A549. The experiment in a line: Cell cycle arrest in human A549 cells assessed as accumulation at G2 phase at 5 uM after 72 hrs by propidium iodide staining based flow cytometry (reference value: 3.88%). It is filed as functional.
Experiment [5] relates to A549. The experiment is described as follows: Cell cycle arrest in human A549 cells assessed as accumulation at S phase at 5 uM after 72 hrs by propidium iodide staining based flow cytometry (reference value: 42.46%). It is filed as functional.
Experiment [6] concerns A549. The experiment in a line: Induction of apoptosis in human A549 cells assessed as necrotic cells at 5 uM after 72 hrs by annexinV-APC/7-AAD staining based flow cytometry (reference value: 0.41%). The class given is functional.
Experiment [7] is described as follows: Antiproliferative activity against mouse B16F10 cells after 72 hrs by MTT assay. The class given is functional, cell-based. The following applies: B16-F10, 72 h. The method in brief: as §1
Experiment [8] has as its target T1, Prostaglandin G/H synthase 2 (Rattus norvegicus, UniProt P35355).
T1 sequence (P35355 whole entry): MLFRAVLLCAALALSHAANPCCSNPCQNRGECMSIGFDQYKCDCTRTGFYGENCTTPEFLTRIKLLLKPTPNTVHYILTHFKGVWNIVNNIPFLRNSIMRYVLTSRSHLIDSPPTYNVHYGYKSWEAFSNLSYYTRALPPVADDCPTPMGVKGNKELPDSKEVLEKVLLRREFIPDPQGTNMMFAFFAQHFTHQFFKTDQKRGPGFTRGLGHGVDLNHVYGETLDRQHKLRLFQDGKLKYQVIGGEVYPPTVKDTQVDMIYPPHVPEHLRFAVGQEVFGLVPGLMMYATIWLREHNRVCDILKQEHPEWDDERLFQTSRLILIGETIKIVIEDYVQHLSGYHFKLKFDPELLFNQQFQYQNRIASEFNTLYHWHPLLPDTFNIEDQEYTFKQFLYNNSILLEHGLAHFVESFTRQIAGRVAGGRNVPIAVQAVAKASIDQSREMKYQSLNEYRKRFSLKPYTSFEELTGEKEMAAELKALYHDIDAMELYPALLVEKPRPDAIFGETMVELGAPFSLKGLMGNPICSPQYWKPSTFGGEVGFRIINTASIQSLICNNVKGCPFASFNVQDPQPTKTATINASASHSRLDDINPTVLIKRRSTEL
The experiment in a line: Inhibition of COX2 in rat abdominal macrophages assessed as PGE2 production pretreated for 30 mins followed by addition of 10 uM arachidonic acid as substrate for 20 mins by EIA.

Experiment [9] concerns A549. The experiment in a line: Induction of apoptosis in human A549 cells assessed as viable cells at 25 uM after 72 hrs by annexinV-APC/7-AAD staining based flow cytometry (reference value: 92.08%). The class given is functional. The following applies: A549, 72 h, read-out: Activity.
Experiment [10] concerns A549. The experiment is described as follows: Induction of apoptosis in human A549 cells assessed as late apoptotic cells at 5 uM after 72 hrs by annexinV-APC/7-AAD staining based flow cytometry (reference value: 1.81%). The class given is functional.
Experiment [11] relates to A549. The experiment is described as follows: Induction of apoptosis in human A549 cells assessed as necrotic cells at 1 uM after 72 hrs by annexinV-APC/7-AAD staining based flow cytometry (reference value: 0.41%). It is filed as functional.
The subject of experiment [12] is A549. The experiment is described as follows: Induction of apoptosis in human A549 cells assessed as early apoptotic cells at 1 uM after 72 hrs by annexinV-APC/7-AAD staining based flow cytometry (reference value: 5.7%). It is filed as functional.
Experiment [13] deals with A549. The experiment in a line: Cell cycle arrest in human A549 cells assessed as accumulation at G1 phase at 1 uM after 72 hrs by propidium iodide staining based flow cytometry (reference value: 53.66%). The class given is functional.
Experiment [14] in a line: Antiproliferative activity against human Caco2 cells after 72 hrs by MTT assay. It is filed as functional, cell-based. Conditions: Caco-2, 72 h. The method in brief: as §1
Experiment [15] relates to A549. The experiment in a line: Induction of apoptosis in human A549 cells assessed as late apoptotic cells at 1 uM after 72 hrs by annexinV-APC/7-AAD staining based flow cytometry (reference value: 1.81%). The class given is functional.
Experiment [16] addresses T2, Prostaglandin G/H synthase 1 (Bos taurus, UniProt O62664).
T2 sequence (O62664 whole entry): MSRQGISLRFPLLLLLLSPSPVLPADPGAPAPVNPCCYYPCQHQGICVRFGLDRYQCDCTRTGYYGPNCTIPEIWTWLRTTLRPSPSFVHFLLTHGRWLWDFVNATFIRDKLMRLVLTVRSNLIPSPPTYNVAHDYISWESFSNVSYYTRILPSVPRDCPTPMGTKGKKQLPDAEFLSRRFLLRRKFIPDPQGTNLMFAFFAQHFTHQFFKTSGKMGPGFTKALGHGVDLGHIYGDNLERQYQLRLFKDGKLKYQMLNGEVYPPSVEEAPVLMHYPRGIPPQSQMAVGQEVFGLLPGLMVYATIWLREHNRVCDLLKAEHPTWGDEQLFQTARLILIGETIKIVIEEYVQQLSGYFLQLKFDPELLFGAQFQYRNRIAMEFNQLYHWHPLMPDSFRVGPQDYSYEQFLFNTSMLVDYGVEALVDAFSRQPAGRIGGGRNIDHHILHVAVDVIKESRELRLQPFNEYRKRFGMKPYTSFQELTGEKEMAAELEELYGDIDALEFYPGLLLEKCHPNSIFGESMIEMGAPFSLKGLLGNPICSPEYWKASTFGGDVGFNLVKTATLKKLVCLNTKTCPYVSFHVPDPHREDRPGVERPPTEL
The experiment in a line: Inhibition of COX1 in calf endotheliocyte assessed as 6keto-PGF1alpha production pretreated for 20 mins followed by addition of 10 uM arachidonic acid as substrate for 20 mins by radioimmuno assay. The method in brief:
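Endothelial cells from neonatal calf thoracic aorta plated at 1.0×10^6 in DMEM with 10% FBS and grown 24 h at 37 °C in 5% CO₂. Compound or DMSO added for 20 min, then arachidonic acid (10 μM) for another 20 min. 6-keto-PGF1α in the medium quantified by radioimmunoassay. IC50 is the mean of four determinations.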

In experiment [17] the test system is A549. The experiment in a line: Cell cycle arrest in human A549 cells assessed as accumulation at G1 phase at 5 uM after 72 hrs by propidium iodide staining based flow cytometry (reference value: 53.66%). The class given is functional.
In experiment [18] the test system is A549. The experiment is described as follows: Induction of apoptosis in human A549 cells assessed as viable cells at 5 uM after 72 hrs by annexinV-APC/7-AAD staining based flow cytometry (Rvb =92.08%). The class given is functional. The following applies: A549, 72 h, read-out: Activity.
The test system of experiment [19] is A549. The experiment is described as follows: Cell cycle arrest in human A549 cells assessed as accumulation at G2 phase after 72 hrs by propidium iodide staining based flow cytometry. It is filed as functional.

As for `CS(=O)(=O)c1ccc(-c2nc(SCCCOC(=O)/C=C/c3ccc(O)c(O)c3)nn2-c2ccc(F)cc2)cc1`, the IC50 turned out to be 9.52 µM with A549 [1]; 10.4 µM in experiment [7]; 0.18 µM in [8]; 11.2 µM in experiment [14]; 12.6 µM in experiment [16]. Besides, the Activity in the experiment on A549 [2] is on record as 32.19%; with A549 [3] it was 1.51%; with A549 [4], 13.76%; in the experiment with A549 [5], 40.9%; with A549 [6], 2.14%; with A549 [10] it was 6.37%. For the same compound, the Activity is 0.91% with A549 [11]; 9.73% in the experiment with A549 [12]; 49.85% with A549 [13]; 3.13% with A549 [15]; 45.34% in the experiment with A549 [17]; “Dose-dependent effect” in the experiment with A549 [19]. Further, the viability at 25 µM with A549 [9] came to 55.1%. Also, in the experiment with A549 [18], the viability at 5 µM is 67.8%.
